Active and inactive are the calls of the source. The calls are words filed in the database; no cut-off is given here.

Experiment [1] relates to Protein disulfide-isomerase (Homo sapiens), P07237 [H256A]. The experiment can be described thus: Inhibition of recombinant human N-terminal His-tagged PDI H256A mutant expressed in Escherichia coli BL21 (DE3) pLysS at 100 uM measured after 1 hr by ANS dye based fluorescence spectra analysis.
In experiment [2] the test system is U-87 MG. Nature of the experiment: Down regulation of cleaved MMP2 expression in human U87MG cells at 10 uM measured after 24 hrs by Western blot analysis. It is filed as functional, cell-based. The following applies: U-87MG ATCC. For orientation: In western blotting, separated proteins are transferred to a membrane and probed.
In experiment [3] the target is 72 kDa type IV collagenase (Homo sapiens) (UniProt P08253). Nature of the experiment: Inhibition of MMP2 activity in human U87MG cells at 10 uM […] by gelatin zymographic method. It is filed as cell-based.
Experiment [4] relates to U-87 MG. The experiment can be described thus: Down regulation of AC022601.1 gene expression in human U87MG cells at 16 uM incubated for 4 hrs followed by bromouridine addition during last 30 mins of incubation by TRIzol-reagent based Bru-Seq analysis relative to control. It is filed as functional, U-87MG ATCC.
The test system of experiment [5] is U-87 MG. The experiment can be described thus: Up regulation of SLC7A11 gene expression in human U87MG cells at 16 uM incubated for 4 hrs followed by bromouridine addition during last 30 mins of incubation by TRIzol-reagent based Bru-Seq analysis relative to control. It is filed as functional, U-87MG ATCC. The procedure, abridged: (§1)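 U87MG cells treated 4 h with test compound (10 or 16 μM, as per line) or DMSO; 2 mM bromouridine added for final 30 min. Total RNA isolated with TRIzol, Bru-labelled nascent RNA captured with anti-BrdU antibody magnetic beads and sequenced; transcript abundance (RPKM) compared with DMSO control. Single experiment.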

In experiment [6] the test system is U-87 MG. Nature of the experiment: Down regulation of KIAA0040 gene expression in human U87MG cells at 16 uM incubated for 4 hrs followed by bromouridine addition during last 30 mins of incubation by TRIzol-reagent based Bru-Seq analysis relative to control. It is filed as functional, U-87MG ATCC.
For experiment [7], the system named is U-87 MG. Nature of the experiment: Down regulation of BIRC3 gene expression in human U87MG cells at 16 uM incubated for 4 hrs followed by bromouridine addition during last 30 mins of incubation by TRIzol-reagent based Bru-Seq analysis relative to control. It is filed as functional, U-87MG ATCC.
Experiment [8] relates to U-87 MG. The experiment can be described thus: Down regulation of AC139722.1 gene expression in human U87MG cells at 16 uM incubated for 4 hrs followed by bromouridine addition during last 30 mins of incubation by TRIzol-reagent based Bru-Seq analysis relative to control. The format is functional, U-87MG ATCC. The procedure, abridged: (§2)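 U87MG cells exposed to compound or DMSO vehicle for 4 h, with 2 mM bromouridine added for the final 30 min. Total RNA isolated with TRIzol; Bru-labelled nascent RNA captured on anti-BrdU antibody-conjugated magnetic beads and sequenced. Transcript abundance expressed as RPKM relative to DMSO. Experiment performed once.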

Experiment [9] has as its system U-87 MG. The experiment can be described thus: Down regulation of HIST1H4B gene expression in human U87MG cells at 16 uM incubated for 4 hrs followed by bromouridine addition during last 30 mins of incubation by TRIzol-reagent based Bru-Seq analysis relative to control. The format is functional, U-87MG ATCC.
Experiment [10] concerns U-87 MG. The experiment can be described thus: Down regulation of CTHRC1 gene expression in human U87MG cells at 16 uM incubated for 4 hrs followed by bromouridine addition during last 30 mins of incubation by TRIzol-reagent based Bru-Seq analysis relative to control. The format is functional, U-87MG ATCC. The procedure, abridged:
as §2

For experiment [11], the system named is U-87 MG. The experiment can be described thus: Up regulation of EID3 gene expression in human U87MG cells at 16 uM incubated for 4 hrs followed by bromouridine addition during last 30 mins of incubation by TRIzol-reagent based Bru-Seq analysis relative to control. It is filed as functional, U-87MG ATCC. The essentials:
as §2

For experiment [12], the system named is U-87 MG. Nature of the experiment: Cytotoxicity against human U87MG cells assessed as inhibition of cell proliferation at 10 uM measured after 24 hrs treatment followed by 10 days by colony formation assay relative to control.
A further experiment has as its system A 172. Nature of the experiment: Induction of morphological changes in human A172 cells assessed as formation of lipid vesicles around nucleus at 17 uM measured after 48 hrs by Giemsa-staining based microscopic analysis. It is filed as functional, cell-based.
The subject of experiment [13] is U-87 MG. Nature of the experiment: Up regulation of HSPH1 gene expression in human U87MG cells at 10 uM incubated for 4 hrs followed by bromouridine addition during last 30 mins of incubation by TRIzol-reagent based Bru-Seq analysis relative to control. The format is functional, U-87MG ATCC. The essentials: as §2
In experiment [14] the test system is U-87 MG. Nature of the experiment: Down regulation of E2F8 gene expression in human U87MG cells at 10 uM incubated for 4 hrs followed by bromouridine addition during last 30 mins of incubation by TRIzol-reagent based Bru-Seq analysis relative to control. The format is functional, U-87MG ATCC.
Experiment [15] relates to U-87 MG. Nature of the experiment: Up regulation of NUPR1 gene expression in human U87MG cells at 10 uM incubated for 4 hrs followed by bromouridine addition during last 30 mins of incubation by TRIzol-reagent based Bru-Seq analysis relative to control. It is filed as functional, U-87MG ATCC. The procedure, abridged:
as §2

Experiment [16] concerns U-87 MG. Nature of the experiment: Down regulation of ANKRD36 gene expression in human U87MG cells at 10 uM incubated for 4 hrs followed by bromouridine addition during last 30 mins of incubation by TRIzol-reagent based Bru-Seq analysis relative to control. It is filed as functional, U-87MG ATCC.
Experiment [17] deals with U-87 MG. Nature of the experiment: Down regulation of KCTD4 gene expression in human U87MG cells at 10 uM incubated for 4 hrs followed by bromouridine addition during last 30 mins of incubation by TRIzol-reagent based Bru-Seq analysis relative to control. It is filed as functional, U-87MG ATCC.
For experiment [18], the system named is U-87 MG. The experiment can be described thus: Down regulation of DUT gene expression in human U87MG cells at 10 uM incubated for 4 hrs followed by bromouridine addition during last 30 mins of incubation by TRIzol-reagent based Bru-Seq analysis relative to control. It is filed as functional, U-87MG ATCC.
Experiment [19] concerns U-87 MG. Nature of the experiment: Down regulation of ANKRD36B gene expression in human U87MG cells at 10 uM incubated for 4 hrs followed by bromouridine addition during last 30 mins of incubation by TRIzol-reagent based Bru-Seq analysis relative to control. It is filed as functional, U-87MG ATCC.
The test system of experiment [20] is U-87 MG. Nature of the experiment: Down regulation of C11orf87 gene expression in human U87MG cells at 10 uM incubated for 4 hrs followed by bromouridine addition during last 30 mins of incubation by TRIzol-reagent based Bru-Seq analysis relative to control. The format is functional, U-87MG ATCC.
For experiment [21], the system named is U-87 MG. The experiment can be described thus: Down regulation of FPGT gene expression in human U87MG cells at 10 uM incubated for 4 hrs followed by bromouridine addition during last 30 mins of incubation by TRIzol-reagent based Bru-Seq analysis relative to control. The format is functional, U-87MG ATCC.
Experiment [22] has as its system U-87 MG. The experiment can be described thus: Up regulation of TM4SF19-TCTEX1D2 gene expression in human U87MG cells at 10 uM incubated for 4 hrs followed by bromouridine addition during last 30 mins of incubation by TRIzol-reagent based Bru-Seq analysis relative to control. It is filed as functional, U-87MG ATCC. The essentials: as §1
Experiment [23] relates to U-87 MG. Nature of the experiment: Up regulation of NGF gene expression in human U87MG cells at 10 uM incubated for 4 hrs followed by bromouridine addition during last 30 mins of incubation by TRIzol-reagent based Bru-Seq analysis relative to control. It is filed as functional, U-87MG ATCC. The essentials: as §2
In experiment [24] the test system is U-87 MG. Nature of the experiment: Up regulation of CTH gene expression in human U87MG cells at 10 uM incubated for 4 hrs followed by bromouridine addition during last 30 mins of incubation by TRIzol-reagent based Bru-Seq analysis relative to control. It is filed as functional, U-87MG ATCC. The essentials: as §2
The subject of experiment [25] is U-87 MG. Nature of the experiment: Up regulation of DNAJB1 gene expression in human U87MG cells at 10 uM incubated for 4 hrs followed by bromouridine addition during last 30 mins of incubation by TRIzol-reagent based Bru-Seq analysis relative to control. It is filed as functional, U-87MG ATCC. The essentials: as §2
Experiment [26] concerns U-87 MG. The experiment can be described thus: Up regulation of SLC7A5 gene expression in human U87MG cells at 10 uM incubated for 4 hrs followed by bromouridine addition during last 30 mins of incubation by TRIzol-reagent based Bru-Seq analysis relative to control. It is filed as functional, U-87MG ATCC. The essentials: as §1

Protein disulfide-isomerase (Homo sapiens), P07237 [H256A], sequence (P07237 whole entry H256A): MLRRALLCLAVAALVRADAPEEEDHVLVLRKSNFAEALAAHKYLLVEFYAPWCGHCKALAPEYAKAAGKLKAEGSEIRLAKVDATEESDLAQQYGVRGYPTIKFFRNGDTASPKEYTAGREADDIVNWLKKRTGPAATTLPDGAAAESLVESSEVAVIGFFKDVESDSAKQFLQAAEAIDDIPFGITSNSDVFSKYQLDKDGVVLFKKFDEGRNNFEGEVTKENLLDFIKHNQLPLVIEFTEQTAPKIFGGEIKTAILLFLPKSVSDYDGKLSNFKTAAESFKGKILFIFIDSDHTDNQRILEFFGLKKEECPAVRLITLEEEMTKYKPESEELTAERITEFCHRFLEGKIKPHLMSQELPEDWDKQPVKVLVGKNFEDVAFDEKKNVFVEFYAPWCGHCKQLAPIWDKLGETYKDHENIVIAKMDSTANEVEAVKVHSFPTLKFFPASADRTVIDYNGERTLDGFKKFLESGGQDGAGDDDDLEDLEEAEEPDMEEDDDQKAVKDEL
72 kDa type IV collagenase (Homo sapiens), sequence (P08253 110-660 limits assumed): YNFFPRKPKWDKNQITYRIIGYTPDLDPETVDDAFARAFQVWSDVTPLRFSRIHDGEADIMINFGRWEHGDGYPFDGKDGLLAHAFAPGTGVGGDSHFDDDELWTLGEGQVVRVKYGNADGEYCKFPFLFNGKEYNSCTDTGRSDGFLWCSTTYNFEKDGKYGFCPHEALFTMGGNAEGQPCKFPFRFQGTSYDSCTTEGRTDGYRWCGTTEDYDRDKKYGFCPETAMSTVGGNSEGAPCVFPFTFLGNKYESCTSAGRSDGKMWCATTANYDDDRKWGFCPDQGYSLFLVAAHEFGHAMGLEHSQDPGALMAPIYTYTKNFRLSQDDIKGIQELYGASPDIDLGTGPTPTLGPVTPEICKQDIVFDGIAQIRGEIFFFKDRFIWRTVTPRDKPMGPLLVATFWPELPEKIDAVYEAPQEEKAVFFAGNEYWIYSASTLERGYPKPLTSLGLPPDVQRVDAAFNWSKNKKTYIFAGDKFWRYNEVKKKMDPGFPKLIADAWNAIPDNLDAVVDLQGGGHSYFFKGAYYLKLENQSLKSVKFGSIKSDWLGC

A word on the inhibition: it is the drop in the measured response relative to a control, in per cent. As to `CCCCCN(CCCCC)S(=O)(=O)c1ccc(C(=O)/C=C/c2cccc(O)c2)cc1`, the inhibition result in [1] was “Active”.

With `O=C(/C=C/c1ccc(-c2cccnc2)cc1)c1cccc(O)c1`, in the experiment with U-87 MG [2], the outcome was Active. In experiment [3], the inhibition entry was “Active”.

Take `COC(=O)c1cccc(/C=C/C(=O)c2cccc(O)c2)c1`: the “fold change (FC)” value with U-87 MG [4] is 2.7; with U-87 MG [5], 21.2; in the experiment with U-87 MG [6] it was 2.6; with U-87 MG [7], 3.3; with U-87 MG [8], 4.7; in the experiment with U-87 MG [9], 2.7. Besides, the results for the “fold change (FC)” value in the experiment on U-87 MG [10] and with U-87 MG [11] were 3.4 and 4.8, respectively.

For the compound `N#Cc1cccc(/C=C/C(=O)c2ccc(O)cc2)c1`, the inhibition at 10 µM with U-87 MG [12] is below 40%. In addition, the outcome in the experiment on A 172 was Active.

Consider `CCCCCN(CCCCC)S(=O)(=O)c1ccc(C(=O)/C=C/c2cccc(C#N)c2)cc1`, for which the “fold change (FC)” value in the experiment on U-87 MG [13] turned out to be 20; with U-87 MG [14] it was 2.4; with U-87 MG [15], 11.8; in the experiment on U-87 MG [16] it was 2.4; in the experiment with U-87 MG [17] it was 2.8; in the experiment on U-87 MG [18], 2.3. Further, the “fold change (FC)” value in the experiment on U-87 MG [19] came out at 2.8; with U-87 MG [20], 2.4; in the experiment with U-87 MG [21], 2.3; with U-87 MG [22] it was 8.7; in the experiment on U-87 MG [23], 10; in the experiment on U-87 MG [24], 17.7. Also, the “fold change (FC)” value with U-87 MG [25] amounted to 16.9; with U-87 MG [26], 16.8.

Source of the values: ChEMBL document CHEMBL4390639, “Design, Synthesis, and Biological Evaluation of Novel Allosteric Protein Disulfide Isomerase Inhibitors” (J Med Chem, 2019).
